Assay results published in ChEMBL document CHEMBL1138062 (J Med Chem, 2006).
Active and inactive are the calls of the source. The calls are words filed in the database; no cut-off is given here.

Tests used:
[1] = biological target: T1, GABA transporter 2 (Mus musculus) (UniProt P31651); assay: Inhibition of [3H]GABA uptake at mouse GABA transporter2 expressed in HEK293 cells at 1 mM; type: cell-based
T1 sequence (whole entry): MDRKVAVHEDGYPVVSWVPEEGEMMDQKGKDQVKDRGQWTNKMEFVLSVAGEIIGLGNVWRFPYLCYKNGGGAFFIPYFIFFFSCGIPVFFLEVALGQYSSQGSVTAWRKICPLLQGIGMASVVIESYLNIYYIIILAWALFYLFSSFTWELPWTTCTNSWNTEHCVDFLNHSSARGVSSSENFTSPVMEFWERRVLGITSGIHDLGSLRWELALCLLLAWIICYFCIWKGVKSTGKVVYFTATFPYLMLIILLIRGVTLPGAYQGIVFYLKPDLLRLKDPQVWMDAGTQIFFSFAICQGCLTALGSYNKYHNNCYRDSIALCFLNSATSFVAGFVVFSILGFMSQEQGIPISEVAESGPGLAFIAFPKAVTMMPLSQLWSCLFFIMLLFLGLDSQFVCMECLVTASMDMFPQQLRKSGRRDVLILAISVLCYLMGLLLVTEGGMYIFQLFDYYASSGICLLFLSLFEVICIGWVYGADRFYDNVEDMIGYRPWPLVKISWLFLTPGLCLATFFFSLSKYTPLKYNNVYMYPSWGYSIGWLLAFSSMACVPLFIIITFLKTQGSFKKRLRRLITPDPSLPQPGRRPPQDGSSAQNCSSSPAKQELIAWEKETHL

GABA-B receptor (rat) = assay: Inhibition of [3H]GABA binding in GABAB receptor in rat brain synaptic membranes
[2] = biological target: T2, GABA transporter 3 (Mus musculus) (UniProt P31649); assay: Inhibition of [3H]GABA uptake at mouse GABA transporter3 expressed in HEK293 cells at 1 mM; type: cell-based
T2 sequence (whole entry): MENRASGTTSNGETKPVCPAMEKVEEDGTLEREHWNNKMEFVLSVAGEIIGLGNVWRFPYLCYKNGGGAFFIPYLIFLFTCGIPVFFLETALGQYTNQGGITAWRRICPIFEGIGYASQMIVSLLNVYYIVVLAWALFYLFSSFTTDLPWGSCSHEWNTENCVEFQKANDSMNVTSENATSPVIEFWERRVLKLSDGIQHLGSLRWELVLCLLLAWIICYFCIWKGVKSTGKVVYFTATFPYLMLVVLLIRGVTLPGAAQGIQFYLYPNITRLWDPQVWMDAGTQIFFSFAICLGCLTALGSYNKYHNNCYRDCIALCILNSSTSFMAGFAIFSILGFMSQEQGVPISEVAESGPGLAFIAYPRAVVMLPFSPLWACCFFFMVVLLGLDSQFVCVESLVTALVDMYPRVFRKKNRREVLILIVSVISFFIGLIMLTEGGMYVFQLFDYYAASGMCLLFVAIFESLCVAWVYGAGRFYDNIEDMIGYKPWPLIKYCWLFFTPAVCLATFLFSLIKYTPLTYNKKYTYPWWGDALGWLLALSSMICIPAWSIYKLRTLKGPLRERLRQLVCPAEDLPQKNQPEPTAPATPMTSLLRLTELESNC

[3] = Agonist activity at GABAA receptor in mouse cerebral cortical neurons assessed as induction of peak current at 3 mM relative to GABA by whole cell patch clamp method; type: functional
Procedure, shortened: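 Peak currents evoked by 3 mM test agent compared with a close to maximal GABA response (600 µM). Specificity was checked by pretreating cells with gabazine (100 µM) for 15 s, then co-applying gabazine (100 µM) with agonist (3 mM). Values are mean ± SE, N = 3–7.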

[4] = biological target: T3, GABA transporter 4 (Mus musculus) (UniProt P31650); assay: Inhibition of [3H]GABA uptake at mouse GABA transporter4 expressed in HEK293 cells at 1 mM; type: cell-based
T3 sequence (whole entry): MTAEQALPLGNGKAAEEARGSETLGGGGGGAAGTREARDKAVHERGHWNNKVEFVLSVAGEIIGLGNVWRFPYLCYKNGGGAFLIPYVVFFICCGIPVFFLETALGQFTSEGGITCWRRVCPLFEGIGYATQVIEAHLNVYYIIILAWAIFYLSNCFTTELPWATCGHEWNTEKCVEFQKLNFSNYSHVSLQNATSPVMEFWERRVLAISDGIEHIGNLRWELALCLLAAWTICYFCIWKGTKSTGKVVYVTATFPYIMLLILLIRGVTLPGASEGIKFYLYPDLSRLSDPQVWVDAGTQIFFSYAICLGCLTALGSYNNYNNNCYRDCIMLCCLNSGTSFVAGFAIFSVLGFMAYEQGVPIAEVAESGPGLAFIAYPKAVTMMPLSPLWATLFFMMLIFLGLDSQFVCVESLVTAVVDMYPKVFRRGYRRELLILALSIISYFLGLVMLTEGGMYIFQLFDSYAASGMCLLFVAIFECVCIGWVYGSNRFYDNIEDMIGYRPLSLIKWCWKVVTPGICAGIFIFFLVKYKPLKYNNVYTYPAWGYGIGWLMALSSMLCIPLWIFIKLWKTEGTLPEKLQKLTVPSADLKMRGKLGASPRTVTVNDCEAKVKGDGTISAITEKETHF

[5] = biological target: Sodium- and chloride-dependent GABA transporter 1 (Mus musculus) (UniProt P31648); assay: Inhibition of [3H]GABA uptake at mouse GABA transporter1 expressed in HEK293 cells at 1 mM; type: cell-based
Mus musculus = organism: Mus musculus; assay: Inhibition of isoguvacine-induced current in mouse cerebral cortical neurons expressing GABAA receptor by whole cell patch clamp method; type: functional
Procedure, shortened: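 Test agent applied at a range of concentrations against isoguvacine-evoked currents. Currents normalized to the current induced by 20 µM isoguvacine. Mean ± SE from nine neurons. IC50 estimated by linear regression.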

[6] = biological target: GABA-A receptor; anion channel; assay: Displacement of [3H]muscimol from GABAA receptor in rat brain synaptic membranes; type: cell membranes, Membrane
Procedure, shortened: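 Rat brain membrane preparations used for receptor binding. IC50 and Ki treated as log-normally distributed; mean and SEM calculated on the log scale, with the range given as the antilog of log mean ± SEM.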

Row | Structure (SMILES) | inhibition [1] | IC50 (GABA-B receptor (rat)) | inhibition [2] | Activity [3] | inhibition [4] | inhibition [5] | inhibition (Mus musculus) | IC50 [6] | Ki [6]
1 | NCCCCc1nonc1O | inactive | > 100 µM | inactive | 0.8% | inactive | inactive | Dose-dependent effect | > 100 µM | 
2 | NCCc1nonc1O | inactive | 2 µM | inactive | 40% | inactive | inactive | Dose-dependent effect |  | 13 µM
3 | NCCCc1nonc1O | inactive | 25 µM | inactive | 14% | inactive | inactive | Dose-dependent effect |  | 27 µM
